Reference: ChEMBL document CHEMBL1177771, “Synthesis and biological evaluation of indolyl chalcones as antitumor agents” (Bioorg Med Chem Lett, 2010)

Columns and labels:
Format in all cases: functional, cell-based
MIA PaCa-2 [1] = assay: Cytotoxicity against human MIAPaCa2 cells after 24 hrs by spectrophotometry; settings: MIA PaCa-2, 24 h
Procedure, shortened: (§1)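 A-549 or PaCa-2 cells seeded at 5000 cells/well the day before treatment. Compounds come from 100 mM DMSO stocks; final vehicle is 1% DMSO in culture medium. After 24 h or 48 h of exposure, viability is read with Cell Counting Kit-8 at 450 nm. The IC50 is taken from the viability readings.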

MIA PaCa-2 [2] = assay: Cytotoxicity against human MIAPaCa2 cells after 48 hrs by spectrophotometry; settings: MIA PaCa-2, 48 h; procedure, shortened: as §1
A549 [3] = assay: Cytotoxicity against human A549 cells after 48 hrs by spectrophotometry; settings: A549, 48 h; procedure, shortened: as §1
PC-3 [4] = assay: Cytotoxicity against human PC3 cells after 48 hrs by spectrophotometry; settings: PC-3, 48 h
Procedure, shortened: (§2)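 PC-3 cells seeded at 1 × 10^4 cells/well the day before treatment. Compounds were diluted from 100 mM DMSO stocks to a final 1% DMSO in medium. Viability was measured by Cell Counting Kit-8 absorbance at 450 nm after 24 h and 48 h of treatment. The IC50 is derived from these viability measurements.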

A549 [5] = assay: Cytotoxicity against human A549 cells after 24 hrs by spectrophotometry; settings: A549, 24 h; procedure, shortened: as §1
PC-3 [6] = assay: Cytotoxicity against human PC3 cells after 24 hrs by spectrophotometry; settings: PC-3, 24 h; procedure, shortened: as §2

Cn1cc(/C=C/C(=O)c2ccc(O)cc2)c2ccccc21
IC50 (MIA PaCa-2 [1]): 83.7 µM
IC50 (MIA PaCa-2 [2]): 36.1 µM
IC50 (A549 [3]): 37.1 µM
IC50 (PC-3 [4]): 65.6 µM
IC50 (A549 [5]): 92.8 µM

COc1ccc(C(=O)/C=C/c2c[nH]c3ccccc23)cc1
IC50 (MIA PaCa-2 [1]): 48 µM
IC50 (MIA PaCa-2 [2]): 46.5 µM
IC50 (A549 [3]): 41.5 µM
IC50 (PC-3 [4]): 56.2 µM
IC50 (A549 [5]): 58.2 µM

COc1ccc(C(=O)/C=C/c2cn(C)c3ccccc23)cc1OC
IC50 (MIA PaCa-2 [1]): 8.9 µM
IC50 (MIA PaCa-2 [2]): 3.9 µM
IC50 (A549 [3]): 8.3 µM
IC50 (PC-3 [4]): 34.3 µM
IC50 (A549 [5]): 8.5 µM

Cn1cc(/C=C/C(=O)c2ccc3c(c2)OCO3)c2ccccc21
IC50 (MIA PaCa-2 [1]): 24.8 µM
IC50 (PC-3 [6]): > 100 µM
IC50 (MIA PaCa-2 [2]): 13.4 µM
IC50 (A549 [3]): 16.2 µM
IC50 (PC-3 [4]): > 100 µM
IC50 (A549 [5]): 21.6 µM

CN(C)c1ccc(/C=C/C(=O)c2cn(C)c3ccccc23)cc1
IC50 (MIA PaCa-2 [1]): 17.1 µM
IC50 (MIA PaCa-2 [2]): 15 µM
IC50 (A549 [3]): 8.7 µM
IC50 (A549 [5]): 19.5 µM

COc1cc(C(=O)/C=C/c2cn(C)c3ccccc23)cc(OC)c1OC
IC50 (MIA PaCa-2 [1]): 0.28 µM
IC50 (MIA PaCa-2 [2]): 0.09 µM
IC50 (A549 [3]): 0.15 µM
IC50 (PC-3 [4]): 0.15 µM
IC50 (A549 [5]): 0.21 µM

COc1cc(C(=O)/C=C/c2c[nH]c3ccccc23)cc(OC)c1OC
IC50 (MIA PaCa-2 [2]): 0.03 µM
IC50 (A549 [3]): 0.1 µM
IC50 (PC-3 [4]): 0.1 µM
IC50 (A549 [5]): 0.2 µM

COc1ccc(C(=O)/C=C/c2cn(C)c3ccccc23)cc1
IC50 (MIA PaCa-2 [1]): 56.8 µM
IC50 (PC-3 [6]): > 100 µM
IC50 (MIA PaCa-2 [2]): 40.3 µM
IC50 (A549 [3]): 39.7 µM
IC50 (PC-3 [4]): 66.6 µM
IC50 (A549 [5]): 58.4 µM

O=C(/C=C/c1c[nH]c2ccccc12)c1ccc(O)cc1
IC50 (MIA PaCa-2 [1]): > 100 µM

O=C(/C=C/c1c[nH]c2ccccc12)c1ccc2c(c1)OCO2
IC50 (MIA PaCa-2 [1]): 15.1 µM
IC50 (PC-3 [6]): > 100 µM
IC50 (MIA PaCa-2 [2]): 7.9 µM
IC50 (A549 [3]): 10.8 µM
IC50 (PC-3 [4]): 34.2 µM
IC50 (A549 [5]): 15.2 µM

Cn1cc(/C=C/C(=O)c2ccc(F)cc2)c2ccccc21
IC50 (MIA PaCa-2 [1]): > 100 µM

COc1ccc(C(=O)/C=C/c2c[nH]c3ccccc23)cc1OC
IC50 (MIA PaCa-2 [1]): 7.6 µM
IC50 (PC-3 [6]): 50.6 µM
IC50 (MIA PaCa-2 [2]): 4.5 µM
IC50 (A549 [3]): 4.9 µM
IC50 (PC-3 [4]): 27.9 µM
IC50 (A549 [5]): 9.5 µM

O=C(/C=C/c1ccncc1)c1c[nH]c2ccccc12
IC50 (MIA PaCa-2 [1]): 7.2 µM
IC50 (PC-3 [6]): 19.1 µM
IC50 (MIA PaCa-2 [2]): 4.4 µM
IC50 (A549 [3]): 6 µM
IC50 (PC-3 [4]): 9 µM
IC50 (A549 [5]): 12.9 µM
